Consider 16 molecules from ChEMBL document CHEMBL3861977, “Effects of Oleanane-Type Triterpene Saponins from the Leaves of Eleutherococcus senticosus in an Axonal Outgrowth Assay” (J Nat Prod, 2016).

Each structure is given as a SMILES string. Calls of active or inactive are those of the source. The rule behind the calls is not given here.

This assay relates to Cortical neurone. The assay is described as follows: Inhibition of amyloid beta (25 to 35)-induced neuronal degeneration in ddY mouse embryo cortical neurons assessed as restoration of axonal outgrowth by measuring length of phosphorylated neurofilament-H-positive neurites at 10 uM treated 3 days post amyloid beta (25 to 35) stimulation measured after 4 days by fluorescent microscopic analysis. Type of assay: functional. The essentials:
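Cortical neurons from E14 ddY mouse embryos, plated on poly-D-lysine (5 μg/mL) in neurobasal medium with 12% horse serum, switched to 2% B-27 medium 3−12 h later, 37 °C, 10% CO2. Day 3: 10 μM Aβ25−35 (pre-aggregated 4 days at 37 °C) for 3 days. Then Aβ removed; 10 μM isolate, 0.1% DMSO vehicle or NGF 10 ng/mL for 4 days. Fixed in 4% PFA, stained for pNF-H and DAPI, pNF-H-positive neurite length measured; 10−79 photos per treatment, Dunnett's test.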

For `CC(=O)OC[C@H]1O[C@@H](OC[C@H]2O[C@@H](OC(=O)[C@]34CC[C@@](C)(C(=O)O)C[C@H]3C3=CC[C@@H]5[C@@]6(C)CC[C@H](O[C@@H]7OC[C@H](O)[C@H](O)[C@H]7O[C@@H]7O[C@@H](C)[C@H](O)[C@@H](O)[C@H]7O)C(C)(C)[C@@H]6CC[C@@]5(C)[C@]3(C)CC4)[C@H](O)[C@@H](O)[C@@H]2O)[C@H](O)[C@@H](O)[C@@H]1O[C@@H]1O[C@@H](C)[C@H](O)[C@@H](O)[C@H]1O`, the inhibition result was “Active”.
Turning to `C[C@@H]1O[C@@H](O[C@H]2[C@H](O)[C@@H](O)[C@H](OC[C@H]3O[C@@H](OC(=O)[C@]45CC[C@@](C)(C=O)C[C@H]4C4=CC[C@@H]6[C@@]7(C)CC[C@H](O[C@@H]8OC[C@H](O)[C@H](O)[C@H]8O)C(C)(C)[C@@H]7CC[C@@]6(C)[C@]4(C)CC5)[C@H](O)[C@@H](O)[C@@H]3O)O[C@@H]2CO)[C@H](O)[C@H](O)[C@H]1O`, the inhibition entry was “Active”.
Under `C=C1CC[C@]2(C(=O)O[C@@H]3O[C@H](CO[C@@H]4O[C@H](COC(C)=O)[C@@H](O[C@@H]5O[C@@H](C)[C@H](O)[C@@H](O)[C@H]5O)[C@H](O)[C@H]4O)[C@@H](O)[C@H](O)[C@H]3O)CC[C@]3(C)C(=CC[C@@H]4[C@@]5(C)CC[C@H](O[C@@H]6OC[C@H](O)[C@H](O)[C@H]6O)C(C)(C)[C@@H]5CC[C@]43C)[C@@H]2C1` stands “Active”; under `CC(=O)OC[C@H]1O[C@@H](OC[C@H]2O[C@@H](OC(=O)[C@]34CCC(C)(C)C[C@H]3C3=CC[C@@H]5[C@@]6(C)CC[C@H](O[C@@H]7OC[C@H](O)[C@H](O)[C@H]7O[C@@H]7O[C@H](CO)[C@@H](O)[C@H](O)[C@H]7O)C(C)(C)[C@@H]6CC[C@@]5(C)[C@]3(C)CC4)[C@H](O)[C@@H](O)[C@@H]2O)[C@H](O)[C@@H](O)[C@@H]1O[C@@H]1O[C@@H](C)[C@H](O)[C@@H](O)[C@H]1O`, “Active”; under `CC(=O)OC[C@H]1O[C@@H](OC[C@H]2O[C@@H](OC(=O)[C@]34CCC(C)(C)C[C@H]3C3=CC[C@@H]5[C@@]6(C)CC[C@H](O[C@@H]7OC[C@H](O)[C@H](O)[C@H]7O[C@@H]7O[C@@H](C)[C@H](O)[C@@H](O)[C@H]7O)C(C)(C)[C@@H]6CC[C@@]5(C)[C@]3(C)CC4)[C@H](O)[C@@H](O)[C@@H]2O)[C@H](O)[C@@H](O)[C@@H]1O[C@@H]1O[C@@H](C)[C@H](O)[C@@H](O)[C@H]1O`, “Active”.
For the molecule `CC(=O)OC[C@H]1O[C@@H](OC[C@H]2O[C@@H](OC(=O)[C@]34CC[C@@](C)(C(=O)O)C[C@H]3C3=CC[C@@H]5[C@@]6(C)CC[C@H](O[C@@H]7OC[C@H](O)[C@H](O)[C@H]7O)C(C)(C)[C@@H]6CC[C@@]5(C)[C@]3(C)CC4)[C@H](O)[C@@H](O)[C@@H]2O)[C@H](O)[C@@H](O)[C@@H]1O[C@@H]1O[C@@H](C)[C@H](O)[C@@H](O)[C@H]1O`, the inhibition entry is “Active”.
Take `CC(=O)OC[C@H]1O[C@@H](OC[C@H]2O[C@@H](OC(=O)[C@]34CC[C@@](C)(CO)C[C@H]3C3=CC[C@@H]5[C@@]6(C)CC[C@H](O[C@@H]7OC[C@H](O)[C@H](O)[C@H]7O[C@@H]7O[C@@H](C)[C@H](O)[C@@H](O)[C@H]7O)C(C)(C)[C@@H]6CC[C@@]5(C)[C@]3(C)CC4)[C@H](O)[C@@H](O)[C@@H]2O)[C@H](O)[C@@H](O)[C@@H]1O[C@@H]1O[C@@H](C)[C@H](O)[C@@H](O)[C@H]1O`: the inhibition entry was “Active”.
Consider `C[C@@H]1O[C@@H](O[C@H]2[C@H](O[C@H]3CC[C@@]4(C)[C@@H](CC[C@]5(C)[C@@H]4CC=C4[C@@H]6CC(C)(C)CC[C@]6(C(=O)O[C@@H]6O[C@H](CO[C@@H]7O[C@H](CO)[C@@H](O[C@@H]8O[C@@H](C)[C@H](O)[C@@H](O)[C@H]8O)[C@H](O)[C@H]7O)[C@@H](O)[C@H](O)[C@H]6O)CC[C@]45C)[C@]3(C)CO)OC[C@H](O)[C@@H]2O)[C@H](O)[C@H](O)[C@H]1O`, for which the inhibition result was “Active”.
Under `C=C1CC[C@]2(C(=O)O[C@@H]3O[C@H](CO[C@@H]4O[C@H](CO)[C@@H](O[C@@H]5O[C@@H](C)[C@H](O)[C@@H](O)[C@H]5O)[C@H](O)[C@H]4O)[C@@H](O)[C@H](O)[C@H]3O)CC[C@]3(C)C(=CC[C@@H]4[C@@]5(C)CC[C@H](O[C@@H]6OC[C@H](O)[C@H](O)[C@H]6O[C@@H]6O[C@@H](C)[C@H](O)[C@@H](O)[C@H]6O)C(C)(C)[C@@H]5CC[C@]43C)[C@@H]2C1` stands “Active”.
For `CC(=O)OC[C@H]1O[C@@H](OC[C@H]2O[C@@H](OC(=O)[C@]34CC[C@@](C)(C=O)C[C@H]3C3=CC[C@@H]5[C@@]6(C)CC[C@H](O[C@@H]7OC[C@H](O)[C@H](O)[C@H]7O[C@@H]7O[C@@H](C)[C@H](O)[C@@H](O)[C@H]7O)C(C)(C)[C@@H]6CC[C@@]5(C)[C@]3(C)CC4)[C@H](O)[C@@H](O)[C@@H]2O)[C@H](O)[C@@H](O)[C@@H]1O[C@@H]1O[C@@H](C)[C@H](O)[C@@H](O)[C@H]1O` the value was “Active”; for `C[C@@H]1O[C@@H](O[C@H]2[C@H](O[C@H]3CC[C@]4(C)[C@H]5CC=C6[C@@H]7C[C@](C)(C=O)CC[C@]7(C(=O)O[C@@H]7O[C@H](CO[C@@H]8O[C@H](CO)[C@@H](O[C@@H]9O[C@@H](C)[C@H](O)[C@@H](O)[C@H]9O)[C@H](O)[C@H]8O)[C@@H](O)[C@H](O)[C@H]7O)CC[C@@]6(C)[C@]5(C)CC[C@H]4C3(C)C)OC[C@H](O)[C@@H]2O)[C@H](O)[C@H](O)[C@H]1O`, “Active”.
`C[C@@H]1O[C@@H](O[C@H]2[C@H](O)[C@@H](O)[C@H](OC[C@H]3O[C@@H](OC(=O)[C@]45CCC(C)(C)C[C@H]4C4=CC[C@@H]6[C@@]7(C)CC[C@H](O[C@@H]8OC[C@H](O)[C@H](O)[C@H]8O)C(C)(C)[C@@H]7CC[C@@]6(C)[C@]4(C)CC5)[C@H](O)[C@@H](O)[C@@H]3O)O[C@@H]2CO)[C@H](O)[C@H](O)[C@H]1O`: the inhibition entry was “Active”.
Turning to `C[C@@H]1O[C@@H](O[C@H]2[C@H](O[C@H]3CC[C@]4(C)[C@H]5CC=C6[C@@H]7CC(C)(C)CC[C@]7(C(=O)O[C@@H]7O[C@H](CO[C@@H]8O[C@H](CO)[C@@H](O[C@@H]9O[C@@H](C)[C@H](O)[C@@H](O)[C@H]9O)[C@H](O)[C@H]8O)[C@@H](O)[C@H](O)[C@H]7O)CC[C@@]6(C)[C@]5(C)CC[C@H]4C3(C)C)OC[C@H](O)[C@@H]2O)[C@H](O)[C@H](O)[C@H]1O`, the inhibition result was “Active”.
For `C=C1CC[C@]2(C(=O)O[C@@H]3O[C@H](CO[C@@H]4O[C@H](COC(C)=O)[C@@H](O[C@@H]5O[C@@H](C)[C@H](O)[C@@H](O)[C@H]5O)[C@H](O)[C@H]4O)[C@@H](O)[C@H](O)[C@H]3O)CC[C@]3(C)C(=CC[C@@H]4[C@@]5(C)CC[C@H](O[C@@H]6OC[C@H](O)[C@H](O)[C@H]6O[C@@H]6O[C@H](CO)[C@@H](O)[C@H](O)[C@H]6O)C(C)(C)[C@@H]5CC[C@]43C)[C@@H]2C1` the value was “Active”; for `C=C1CC[C@]2(C(=O)O[C@@H]3O[C@H](CO[C@@H]4O[C@H](COC(C)=O)[C@@H](O[C@@H]5O[C@@H](C)[C@H](O)[C@@H](O)[C@H]5O)[C@H](O)[C@H]4O)[C@@H](O)[C@H](O)[C@H]3O)CC[C@]3(C)C(=CC[C@@H]4[C@@]5(C)CC[C@H](O[C@@H]6OC[C@H](O)[C@H](O)[C@H]6O[C@@H]6O[C@@H](C)[C@H](O)[C@@H](O)[C@H]6O)C(C)(C)[C@@H]5CC[C@]43C)[C@@H]2C1`, “Active”; for `C[C@@H]1O[C@@H](O[C@H]2[C@H](O)[C@@H](O)[C@H](OC[C@H]3O[C@@H](OC(=O)[C@]45CCC(C)(C)C[C@H]4C4=CC[C@@H]6[C@@]7(C)CC[C@H](O[C@@H]8OC[C@H](O)[C@H](O[C@@H]9O[C@H](CO)[C@@H](O)[C@H](O)[C@H]9O)[C@H]8O)C(C)(C)[C@@H]7CC[C@@]6(C)[C@]4(C)C[C@@H]5O)[C@H](O)[C@@H](O)[C@@H]3O)O[C@@H]2CO)[C@H](O)[C@H](O)[C@H]1O`, “Active”.
